Assay results of several laboratories.
ABHD6: Monoacylglycerol lipase ABHD6 (ABHD6, Homo sapiens, UniProt Q9BV23)
Oprm1: Mu-type opioid receptor (Oprm1, Rattus norvegicus, UniProt P33535)
DRD4: D(4) dopamine receptor (DRD4, Homo sapiens, UniProt P21917)
Signal transducer and activator of transcription 6 SH2: Signal transducer and activator of transcription 6, SH2 (Homo sapiens, UniProt P42226)

SMILES	target	test	conditions	IC50
CC(=O)c1c(O)c(C)c(O)c(Cc2c(O)c3c(c(C(=O)/C=C/c4ccccc4)c2O)OC(C)(C)C=C3)c1O	Protein-glutamine gamma-glutamyltransferase (TGM2, Homo sapiens, UniProt P21980)	enzyme activity, inhibitor	–	> 50000 nM
C[C@H](N)Cn1ncc2ccc3c(c21)CCCO3	5-hydroxytryptamine receptor 5A (HTR5A, Homo sapiens, UniProt P47898)	ligand displacement, radioligand	–	10800 nM
C=CCOC(Cn1ccnc1)c1ccc(Cl)cc1Cl (centres unmarked)	Pleiotropic ABC efflux transporter of multiple drugs (PDR5, Saccharomyces cerevisiae S288c, UniProt P33302)	transporter uptake, inhibitor	–	60000 to 70000 nM
CN(C(=O)Oc1nsnc1N1CCCCC1)c1cccc(-c2ccccc2)c1	ABHD6	enzyme activity, inhibitor, fluorescence	lysate	910 nM
C[C@@H](NC(=O)[C@@H](N)Cc1ccc(O)cc1)C(=O)NCC(=O)N[C@H](CC(=O)NNC(=O)C[C@H](Cc1ccccc1)NC(=O)CNC(=O)[C@@H](C)NC(=O)[C@@H](N)Cc1ccc(O)cc1)Cc1ccccc1	Oprm1	ligand displacement, radioligand	–	2.29 nM
CN(C(=O)Oc1nsnc1N1CCCCC1)c1ccc(Cl)cc1	ABHD6	enzyme activity, inhibitor, fluorescence	lysate	407 nM
C[C@@H](NC(=O)[C@@H](N)Cc1ccc(O)cc1)C(=O)NCCC(=O)N[C@@H](Cc1ccccc1)C(=O)NNC(=O)[C@H](Cc1ccccc1)NC(=O)CCNC(=O)[C@@H](C)NC(=O)[C@@H](N)Cc1ccc(O)cc1	Oprm1	ligand displacement, radioligand	–	380 nM
CCN(CC)Cc1cc(Nc2ccnc3cc(Cl)ccc23)ccc1O	Genome polyprotein, protease (Dengue virus type 2, UniProt P14340)	enzyme activity, inhibitor	–	≥ 250000 nM
COc1ccccc1OCCNCC(O)COc1cccc2[nH]c3ccccc3c12 (centres unmarked)	DRD4	ligand displacement, radioligand	–	20 nM
O=P(O)(O)Oc1ccccc1OP(=O)(O)O	Signal transducer and activator of transcription 6 SH2	ligand displacement, FP	–	36000 nM
CN(C(=O)Oc1nsnc1N1CCCCC1)c1ccc(F)cc1	ABHD6	enzyme activity, inhibitor, fluorescence	lysate	78 nM
O=C(COc1ccc2cc(C(=O)Nc3ccccc3)ccc2c1)NCc1ccc(OP(=O)(O)O)c(OP(=O)(O)O)c1	Signal transducer and activator of transcription 6 SH2	ligand displacement, FP	–	7170 nM
COc1cc2c(cc1OC)C(=O)C(CC1CCN(Cc3ccccc3)CC1)C2 (centres unmarked)	DRD4	ligand displacement, radioligand	–	824 nM
COc1cccc(N(C)C(=O)Oc2nsnc2N2CCCCC2)c1	ABHD6	enzyme activity, inhibitor, fluorescence	lysate	195 nM
